Converted amounts (≈) assume the structure as drawn. The source made the active and inactive calls. The rule behind the calls is not given here.
Experiments:
[1] = tested on: Candida albicans; assay: Antifungal activity against Candida albicans assessed as zone of inhibition at 100 ug/ml by agar well diffusion method; type: functional; conditions: for zone of inhibition at 100 µg/mL: read-out: IZ
How it was run: (§1)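 For the agar well diffusion screen, samples at 100 µg/mL were made from a stock of 10 mg in 1 mL EtOH diluted 1:1 (v/v) with Mueller-Hinton medium. The zone of inhibition was scored as 5–10 mm poor, 10–15 moderate, 15–20 good and 20–25 very good. Gentamycin and nystatin were the reference drugs. Strains were confirmed at the University of Botswana microbiology laboratory.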

[2] = tested on: Staphylococcus aureus; assay: Antimicrobial activity against Staphylococcus aureus ATCC 25923 by agar well diffusion method; type: functional
[3] = tested on: Escherichia coli; assay: Antimicrobial activity against Escherichia coli ATCC 8739 by agar well diffusion method; type: functional
[4] = tested on: Pseudomonas aeruginosa; assay: Antimicrobial activity against Pseudomonas aeruginosa NCIMB 8295 by agar well diffusion method; type: functional
[5] = tested on: Bacillus subtilis; assay: Antimicrobial activity against Bacillus subtilis NCIB 3610 by agar well diffusion method; type: functional; conditions: subsp. subtilis str. NCIB 3610
[6] = tested on: Candida albicans; assay: Antifungal activity against Candida albicans by agar well diffusion method; type: functional
[7] = Antioxidant activity assessed as DPPH radical scavenging activity after 30 mins by spectrophotometry; type: physicochemical
How it was run: (§2)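 DPPH (0.51 mM in methanol) was mixed 1:1 by volume with the compound at several concentrations (100, 50, 25 … µg/mL range). Absorbance was read against a control, and % inhibition = (A0−As)/A0 ×100. Readings were taken at 30 min and 3 h, with ascorbic acid as the reference. Triplicate measurements.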

[8] = Antioxidant activity assessed as DPPH radical scavenging activity after 3 hrs by spectrophotometry; type: physicochemical; how it was run: as §2
[9] = Metal chelating activity of the compound assessed as formation of iron complex after 20 mins by spectrophotometry; type: physicochemical
How it was run: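 Fe2+ chelation was measured by disruption of the o-phenanthroline–Fe2+ complex. O-phenanthroline (0.05% in methanol) and FeCl2 (0.1%) were mixed with the sample at various concentrations and held at room temperature for 20 min, then read at 510 nm. EDTA was the standard chelator. % chelation = (Acontrol−Asample)/Acontrol ×100, and IC50 came from plots of % chelation versus concentration. Triplicates.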

[10] = tested on: Staphylococcus aureus; assay: Antimicrobial activity against Staphylococcus aureus ATCC 25923 assessed as zone of inhibition at 100 ug/ml by agar well diffusion method; type: functional; conditions: for zone of inhibition at 100 µg/mL: read-out: IZ; how it was run: as §1
[11] = tested on: Escherichia coli; assay: Antimicrobial activity against Escherichia coli ATCC 8739 assessed as zone of inhibition at 100 ug/ml by agar well diffusion method; type: functional; conditions: for zone of inhibition at 100 µg/mL: read-out: IZ; how it was run: as §1
[12] = tested on: Pseudomonas aeruginosa; assay: Antimicrobial activity against Pseudomonas aeruginosa NCIMB 8295 assessed as zone of inhibition at 100 ug/ml by agar well diffusion method; type: functional; conditions: for zone of inhibition at 100 µg/mL: read-out: IZ; how it was run: as §1
[13] = tested on: Bacillus subtilis; assay: Antimicrobial activity against Bacillus subtilis NCIB 3610 assessed as zone of inhibition at 100 ug/ml by agar well diffusion method; type: functional; conditions: for Activity: subsp. subtilis str. NCIB 3610; for zone of inhibition at 100 µg/mL: subsp. subtilis str. NCIB 3610, read-out: IZ; how it was run: as §1

Molecule	Activity [1]	MIC [2]	MIC [3]	MIC [4]	MIC [5]	MIC [6]	IC50 [7] [µg/mL]	IC50 [8] [µg/mL]	IC50 [9] [µg/mL]	Activity [10]	Activity [11]	Activity [12]	Activity [13]	zone of inhibition at 100 µg/mL [13] [mm]	zone of inhibition at 100 µg/mL [1] [mm]	zone of inhibition at 100 µg/mL [10] [mm]	zone of inhibition at 100 µg/mL [11] [mm]	zone of inhibition at 100 µg/mL [12] [mm]
COc1ccc(C2=CC3=NOC(=O)C3C(c3cccc([N+](=O)[O-])c3)C2)c(OC)c1 (stereo not drawn)	inactive	inactive	inactive	inactive	inactive	inactive	275 (≈ 697 µM)	140.02 (≈ 355 µM)	746.04 (≈ 1890 µM)	inactive	inactive	inactive	inactive					
COc1ccc(C2=CC3=NNC(=O)C3C(c3cccc([N+](=O)[O-])c3)C2)cc1 (stereo not drawn)	inactive	inactive	inactive	inactive	2.5 µg/mL (≈ 6.88 µM)	inactive	86.74 (≈ 239 µM)	38.38 (≈ 106 µM)	85.58 (≈ 236 µM)	inactive	inactive	inactive		11				
CCOC(=O)C1C(=O)C=C(c2ccc(OC)cc2OC)CC1c1cccc([N+](=O)[O-])c1 (stereo not drawn)	inactive	inactive	inactive	inactive	inactive	inactive	195.65 (≈ 460 µM)	95.43 (≈ 224 µM)	1006.67 (≈ 2370 µM)	inactive	inactive	inactive	inactive					
COc1ccc(C(=O)/C=C/c2cccc([N+](=O)[O-])c2)cc1							135.27 (≈ 478 µM)	92.46 (≈ 326 µM)	97.32 (≈ 344 µM)									
O=C1NN=C2C=C(c3ccc(Br)cc3)CC(c3cccc([N+](=O)[O-])c3)C12 (stereo not drawn)		2.5 µg/mL (≈ 6.06 µM)	inactive	inactive	2.5 µg/mL (≈ 6.06 µM)	2.5 µg/mL (≈ 6.06 µM)	103.6 (≈ 251 µM)	77.89 (≈ 189 µM)	106.36 (≈ 258 µM)		inactive	inactive		13	10	13		
O=C1ON=C2C=C(c3ccc(O)cc3)CC(c3cccc([N+](=O)[O-])c3)C12 (stereo not drawn)		2.5 µg/mL (≈ 7.14 µM)	2.5 µg/mL (≈ 7.14 µM)	inactive	inactive	2.5 µg/mL (≈ 7.14 µM)	202.15 (≈ 577 µM)	118.69 (≈ 339 µM)	360.98 (≈ 1030 µM)			inactive	inactive		10	10	10	
COc1ccc(C(=O)/C=C/c2cccc([N+](=O)[O-])c2)c(OC)c1							133.57 (≈ 426 µM)	96.22 (≈ 307 µM)	95.13 (≈ 304 µM)									
O=C1ON=C2C=C(c3ccccc3)CC(c3cccc([N+](=O)[O-])c3)C12 (stereo not drawn)		inactive	inactive	2.5 µg/mL (≈ 7.48 µM)	inactive	2.5 µg/mL (≈ 7.48 µM)	312.28 (≈ 934 µM)	215.71 (≈ 645 µM)	750.45 (≈ 2240 µM)	inactive	inactive		inactive		10			11
O=C1O[C@H]([C@@H](O)CO)C(O)=C1O [ASCORBIC ACID]							37.78 (≈ 215 µM)	25.26 (≈ 143 µM)										
O=C1ON=C2C=C(c3cccs3)CC(c3cccc([N+](=O)[O-])c3)C12 (stereo not drawn)		2.5 µg/mL (≈ 7.35 µM)	2.5 µg/mL (≈ 7.35 µM)	2.5 µg/mL (≈ 7.35 µM)	1.25 µg/mL (≈ 3.67 µM)	1.25 µg/mL (≈ 3.67 µM)	309.29 (≈ 909 µM)	197.78 (≈ 581 µM)	675.67 (≈ 1990 µM)					14	15	12	13	11
O=C(/C=C/c1cccc([N+](=O)[O-])c1)c1ccc(O)cc1							92.75 (≈ 344 µM)	40.67 (≈ 151 µM)	84.09 (≈ 312 µM)									
CCOC(=O)C1C(=O)C=C(c2ccc(O)cc2)CC1c1cccc([N+](=O)[O-])c1 (stereo not drawn)		inactive	inactive	inactive	2.5 µg/mL (≈ 6.56 µM)	2.5 µg/mL (≈ 6.56 µM)	175 (≈ 459 µM)	86.67 (≈ 227 µM)	1014 (≈ 2660 µM)	inactive	inactive	inactive		12	13			
CCOC(=O)C1C(=O)C=C(c2cccs2)CC1c1cccc([N+](=O)[O-])c1 (stereo not drawn)		inactive	inactive	inactive	2.5 µg/mL (≈ 6.73 µM)	2.5 µg/mL (≈ 6.73 µM)	208.95 (≈ 563 µM)	133.66 (≈ 360 µM)	1030.56 (≈ 2770 µM)	inactive	inactive	inactive		12	8			
O=C1ON=C2C=C(c3ccc(Br)cc3)CC(c3cccc([N+](=O)[O-])c3)C12 (stereo not drawn)		inactive	inactive	inactive	inactive	2.5 µg/mL (≈ 6.05 µM)	305.01 (≈ 738 µM)	218.75 (≈ 529 µM)	816.48 (≈ 1980 µM)	inactive	inactive	inactive	inactive		9			
O=C(/C=C/c1cccc([N+](=O)[O-])c1)c1ccc(Br)cc1							170 (≈ 512 µM)	122.8 (≈ 370 µM)	202.56 (≈ 610 µM)									
GENTAMICIN		< 0.02 µg/mL	< 0.02 µg/mL	< 0.02 µg/mL	< 0.02 µg/mL													
NYSTATIN						< 0.02 µg/mL												
O=C1NN=C2C=C(c3cccs3)CC(c3cccc([N+](=O)[O-])c3)C12 (stereo not drawn)		2.5 µg/mL (≈ 7.37 µM)	2.5 µg/mL (≈ 7.37 µM)	2.5 µg/mL (≈ 7.37 µM)	0.313 µg/mL (≈ 0.922 µM)	0.313 µg/mL (≈ 0.922 µM)	100.61 (≈ 296 µM)	63.78 (≈ 188 µM)	86.96 (≈ 256 µM)					22	23	9	11	10
COc1ccc(C2=CC3=NNC(=O)C3C(c3cccc([N+](=O)[O-])c3)C2)c(OC)c1 (stereo not drawn)	inactive	inactive	inactive	inactive	2.5 µg/mL (≈ 6.35 µM)	inactive	88.75 (≈ 226 µM)	39.67 (≈ 101 µM)	84.39 (≈ 215 µM)	inactive	inactive	inactive		9				
COc1ccc(C2=CC3=NOC(=O)C3C(c3cccc([N+](=O)[O-])c3)C2)cc1 (stereo not drawn)	inactive	inactive	inactive	inactive	2.5 µg/mL (≈ 6.86 µM)	inactive	258.75 (≈ 710 µM)	118.69 (≈ 326 µM)	704.31 (≈ 1930 µM)	inactive	inactive	inactive		12				
CCOC(=O)C1C(=O)C=C(c2ccc(OC)cc2)CC1c1cccc([N+](=O)[O-])c1 (stereo not drawn)	inactive	inactive	inactive	inactive	inactive	inactive	196.5 (≈ 497 µM)	98.53 (≈ 249 µM)	1028 (≈ 2600 µM)	inactive	inactive	inactive	inactive					
O=C(/C=C/c1cccc([N+](=O)[O-])c1)c1ccccc1							165.21 (≈ 652 µM)	112.5 (≈ 444 µM)	104.76 (≈ 414 µM)									
O=C(O)CN(CCN(CC(=O)O)CC(=O)O)CC(=O)O [EDETIC ACID]									50.98 (≈ 174 µM)									
O=C(/C=C/c1cccc([N+](=O)[O-])c1)c1cccs1							112.29 (≈ 433 µM)	90.73 (≈ 350 µM)	1029.41 (≈ 3970 µM)									
